Laboratory results: ChEMBL document CHEMBL4219069, “In silico studies, synthesis and pharmacological evaluation to explore multi-targeted approach for imidazole analogues as potential cholinesterase inhibitors with neuroprotective role for Alzheimer's disease” (Bioorg Med Chem, 2018)
The source made the active and inactive calls. The calls are words filed in the database; no cut-off is given here.

Assays:
[1] = molecular target: Cholinesterase (Equus caballus) (UniProt P81908); assay: Inhibition of equine serum BChE at 10 uM using S-butyrylthiocholine chloride as substrate preincubated for 15 mins followed by substrate addition and measured for 45 mins by Ellmans microplate assay
Cholinesterase (Equus caballus), sequence (P81908 whole entry): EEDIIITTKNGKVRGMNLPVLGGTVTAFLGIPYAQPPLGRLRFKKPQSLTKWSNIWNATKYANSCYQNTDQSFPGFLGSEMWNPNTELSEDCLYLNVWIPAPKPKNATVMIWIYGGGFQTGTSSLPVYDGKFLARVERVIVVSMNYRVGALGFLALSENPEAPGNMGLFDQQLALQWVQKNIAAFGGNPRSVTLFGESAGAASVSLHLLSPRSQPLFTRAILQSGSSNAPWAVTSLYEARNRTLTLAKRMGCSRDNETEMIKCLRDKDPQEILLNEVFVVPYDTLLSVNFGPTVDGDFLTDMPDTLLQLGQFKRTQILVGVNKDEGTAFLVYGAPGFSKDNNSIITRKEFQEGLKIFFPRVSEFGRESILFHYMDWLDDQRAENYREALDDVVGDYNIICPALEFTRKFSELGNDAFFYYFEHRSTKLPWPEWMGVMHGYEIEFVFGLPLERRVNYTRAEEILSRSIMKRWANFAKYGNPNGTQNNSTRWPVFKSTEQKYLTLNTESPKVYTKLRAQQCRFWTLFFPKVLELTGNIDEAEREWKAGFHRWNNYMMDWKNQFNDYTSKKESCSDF
Procedure, shortened: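 BuChE Ellman microplate assay at single 10 µM concentration: 0.1 M sodium phosphate buffer pH 8, sample in DMSO (1% final DMSO), 15 min room-temperature preincubation, then DTNB and S-butyrylthiocholine chloride; absorbance at 412 nm for 45 min, corrected by enzyme-free blanks. Quadruplicate, repeated at least twice; percent inhibition ± SD.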

Brain = assay: Antioxidant activity in brain homogenate (unknown origin) assessed as decrease in TBARS formation by UV-visible spectrophotometric method; assay type: functional, tissue-based
Procedure, shortened: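 Brain tissue homogenate mixed with test sample at five concentrations, SDS, 20% acetic acid and […], then heated at 95°C for 60 min. After cooling, the chromogen was extracted into butanol:pyridine (15:1) and centrifuged. Absorbance of the organic layer was read at 532 nm against a blank, in duplicate. % inhibition of TBARS = (Abs control − Abs sample)×100/Abs control.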

Acetylcholinesterase [2] = molecular target: Acetylcholinesterase (Homo sapiens, UniProt P22303); assay: Inhibition of AChE (unknown origin)
Acetylcholinesterase (Homo sapiens, UniProt P22303), sequence (P22303 whole entry): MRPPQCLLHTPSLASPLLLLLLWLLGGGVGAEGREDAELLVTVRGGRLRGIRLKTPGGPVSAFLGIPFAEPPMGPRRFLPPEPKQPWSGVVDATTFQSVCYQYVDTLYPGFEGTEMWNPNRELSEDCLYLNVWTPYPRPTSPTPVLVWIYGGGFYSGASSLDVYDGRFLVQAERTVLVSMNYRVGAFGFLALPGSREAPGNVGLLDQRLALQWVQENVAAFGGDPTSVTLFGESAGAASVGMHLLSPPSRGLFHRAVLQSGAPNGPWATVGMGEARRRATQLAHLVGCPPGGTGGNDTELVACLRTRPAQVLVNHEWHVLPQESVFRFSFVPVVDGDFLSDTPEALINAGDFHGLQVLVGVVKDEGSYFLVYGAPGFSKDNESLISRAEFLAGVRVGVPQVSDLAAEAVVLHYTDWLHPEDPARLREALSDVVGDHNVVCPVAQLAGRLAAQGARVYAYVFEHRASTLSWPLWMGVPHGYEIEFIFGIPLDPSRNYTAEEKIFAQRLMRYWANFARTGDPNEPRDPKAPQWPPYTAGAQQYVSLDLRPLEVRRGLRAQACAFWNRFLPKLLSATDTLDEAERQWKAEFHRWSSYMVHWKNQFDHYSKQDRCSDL

Acetylcholinesterase [3] = molecular target: Acetylcholinesterase (Electrophorus electricus, UniProt O42275); assay: Inhibition of electric eel AChE using acetylthiocholine iodide as substrate preincubated for 15 mins followed by substrate addition and measured for 45 mins by Ellmans microplate assay
Acetylcholinesterase (Electrophorus electricus, UniProt O42275), sequence (O42275 whole entry): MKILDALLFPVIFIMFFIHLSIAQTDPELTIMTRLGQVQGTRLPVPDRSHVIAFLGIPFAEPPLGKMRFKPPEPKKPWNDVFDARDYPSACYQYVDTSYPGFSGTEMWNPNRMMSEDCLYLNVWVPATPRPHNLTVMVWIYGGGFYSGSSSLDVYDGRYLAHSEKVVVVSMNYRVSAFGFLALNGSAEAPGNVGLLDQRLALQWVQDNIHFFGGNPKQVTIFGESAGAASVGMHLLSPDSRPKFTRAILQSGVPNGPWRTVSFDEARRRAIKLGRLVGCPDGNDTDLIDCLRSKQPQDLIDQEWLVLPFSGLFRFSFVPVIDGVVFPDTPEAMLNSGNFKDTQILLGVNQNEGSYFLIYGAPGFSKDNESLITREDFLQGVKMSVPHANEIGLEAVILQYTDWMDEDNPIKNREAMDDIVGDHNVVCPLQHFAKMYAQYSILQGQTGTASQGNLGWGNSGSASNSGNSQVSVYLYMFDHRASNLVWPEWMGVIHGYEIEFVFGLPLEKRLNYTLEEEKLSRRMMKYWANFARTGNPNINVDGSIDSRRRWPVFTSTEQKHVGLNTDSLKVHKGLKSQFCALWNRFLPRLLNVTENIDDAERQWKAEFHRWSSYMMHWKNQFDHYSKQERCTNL

Cholinesterase = Cholinesterase (Equus caballus, UniProt P81908); assay: Inhibition of equine serum BuChE using S-butyrylthiocholine chloride as substrate preincubated for 15 mins followed by substrate addition and measured for 45 mins by Ellmans microplate assay
Cholinesterase, sequence (P81908 whole entry): as the sequence (P81908 whole entry) above

Mus musculus [4] = assay: Toxicity in Swiss albino mouse assessed as effect on behavior at 800 mg/kg, po administered for 14 consecutive days; assay type: organism-based; conditions: in vivo
Procedure, shortened: (§1)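 Acute oral toxicity per OECD-423 in Swiss albino mice (20–25 g), 3 male + 3 female per group, acclimatized 15 days; suspension in water with 1% w/v sodium carboxymethylcellulose, given p.o. at 900 then 800 mg/kg. Clinical signs, behaviour (awareness, mood, CNS excitation/depression, autonomic reflexes) and mortality observed at 15 min–72 h and up to 14 days.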

Mus musculus [5] = assay: Toxicity in Swiss albino mouse assessed as mortality at 800 mg/kg, po administered for 14 consecutive days; assay type: organism-based; conditions: in vivo; procedure, shortened: as §1
Mus musculus [6] = assay: Toxicity in Swiss albino mouse assessed as effect on awareness at 800 mg/kg, po administered for 14 consecutive days; assay type: organism-based; conditions: in vivo; procedure, shortened: as §1
Mus musculus [7] = assay: Toxicity in Swiss albino mouse assessed as effect on mood at 800 mg/kg, po administered for 14 consecutive days; assay type: organism-based; conditions: in vivo; procedure, shortened: as §1
Mus musculus [8] = assay: Toxicity in Swiss albino mouse assessed as CNS excitation at 800 mg/kg, po administered for 14 consecutive days; assay type: organism-based; conditions: in vivo; procedure, shortened: as §1
Mus musculus [9] = assay: Toxicity in Swiss albino mouse assessed as CNS depression at 800 mg/kg, po administered for 14 consecutive days; assay type: organism-based; conditions: in vivo; procedure, shortened: as §1
Mus musculus [10] = assay: Toxicity in Swiss albino mouse assessed as effect on autonomic reflexes at 800 mg/kg, po administered for 14 consecutive days; assay type: organism-based; conditions: in vivo; procedure, shortened: as §1
[11] = Toxicity in Swiss albino mouse assessed as mortality at 900 mg/kg, po administered for 14 consecutive days; assay type: organism-based; conditions: in vivo; procedure, shortened: as §1
Mus musculus [12] = assay: Reversal of scopolamine-induced memory impairment in Swiss albino mouse assessed as decrease in transfer latency time at 50 to 100 mg/kg, po administered for 8 days followed by scopolamine challenge after 60 mins of last dose measured after 45 mins by elevated plus maze test; assay type: functional, organism-based
Procedure, shortened: (§2)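 Swiss albino mice (20–25 g, both sexes) were acclimatized 15 days and had five 5-min baseline trials on the elevated plus maze. Oral vehicle, test or piracetam (200 mg/kg) was given for 8 days. Scopolamine 0.4 mg/kg i.p. followed 1 h after the last dose. Training started 45 min later: each mouse was placed at the open-arm end facing away, and transfer latency was timed until all four legs entered a closed arm.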

Mus musculus [13] = assay: Reversal of scopolamine-induced memory deficit in Swiss albino mouse assessed as increase in step down latency time at 50 to 100 mg/kg, po administered for 8 days followed by scopolamine challenge by step down inhibitory avoidance test; assay type: functional, organism-based
Procedure, shortened: (§3)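 Done after the EPM session in the same mouse groups: oral test dosing for 8 days, then scopolamine 0.4 mg/kg i.p. Training used Cook's pole apparatus, a wooden platform on a bronze-bar grid, with each mouse placed on the platform and allowed to step down. 24 h later the mouse was lowered onto the platform and step-down latency was timed. Dunnett post-test was applied.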

Mus musculus [14] = assay: Reversal of scopolamine-induced memory impairment in Swiss albino mouse assessed as decrease in transfer latency time at 50 mg/kg, po administered for 8 days followed by scopolamine challenge after 60 mins of last dose measured after 45 mins by elevated plus maze test; assay type: functional, organism-based; procedure, shortened: as §2
Mus musculus [15] = assay: Reversal of scopolamine-induced memory deficit in Swiss albino mouse assessed as increase in step down latency time at 50 mg/kg, po administered for 8 days followed by scopolamine challenge by step down inhibitory avoidance test; assay type: functional, organism-based; procedure, shortened: as §3
Mus musculus [16] = assay: Reversal of scopolamine-induced memory impairment in Swiss albino mouse assessed as decrease in transfer latency time at 200 mg/kg, po administered for 8 days followed by scopolamine challenge after 60 mins of last dose measured after 45 mins by elevated plus maze test; assay type: functional, organism-based
Procedure, shortened: (§4)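 Swiss albino mice (20–25 g, both sexes), dosed p.o. once daily for eight days; scopolamine HBr 0.4 mg/kg i.p. given 1 h after the last dose. Transfer latency on elevated plus maze (open to closed arm, all four legs) recorded 45 min after scopolamine, after five 5-min pre-trials. Step-down latency on Cook's pole apparatus measured 24 h after training. Dunnett post-test.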

Mus musculus [17] = assay: Reversal of scopolamine-induced memory deficit in Swiss albino mouse assessed as increase in step down latency time at 200 mg/kg, po administered for 8 days followed by scopolamine challenge by step down inhibitory avoidance test; assay type: functional, organism-based; procedure, shortened: as §4

Row | Structure (SMILES) | inhibition [1] | IC50 (Brain) [µM] | also measured
1 | COc1ccc(-c2nc(-c3ccccc3)c(-c3ccccc3)[nH]2)cc1OC | inactive | 94 | –
2 | CCCCOc1ccc(C(=O)CCN2CCCCC2)cc1 [DYCLONINE] | – | – | IC50 (Acetylcholinesterase [2]): 0.181 µM
3 | COc1cccc(-c2nc(-c3ccccc3)c(-c3ccccc3)[nH]2)c1 | 19.2% | 86.5 | –
4 | COc1cc(-c2nc(-c3ccccc3)c(-c3ccccc3)[nH]2)cc(OC)c1O | inactive | 264 | –
5 | COc1cc(-c2nc(-c3ccccc3)c(-c3ccccc3)[nH]2)cc(OC)c1OC | 81.3% | 61.3 | IC50 (Acetylcholinesterase [3]): Not Active; IC50 (Cholinesterase; read-out: IC50): 4.99 µM; Activity (Mus musculus [4]): Non-Toxic; Activity (Mus musculus [5]): Non-Toxic; Activity (Mus musculus [6]): Non-Toxic; Activity (Mus musculus [7]): Non-Toxic; Activity (Mus musculus [8]): Non-Toxic; Activity (Mus musculus [9]): Non-Toxic; Activity (Mus musculus [10]): Non-Toxic; mortality at 14 days [11]: 50%; Activity (Mus musculus [12]): Active; Activity (Mus musculus [13]): Active
6 | Oc1cccc(-c2nc(-c3ccccc3)c(-c3ccccc3)[nH]2)c1 | inactive | 61.8 | IC50 (Acetylcholinesterase [3]; read-out: IC50): 5.33 µM; IC50 (Cholinesterase): Not Active; Activity (Mus musculus [14]): Active; Activity (Mus musculus [15]): Active
7 | Oc1ccc(-c2nc(-c3ccccc3)c(-c3ccccc3)[nH]2)cc1 | inactive | 62.4 | –
8 | Oc1ccc(-c2nc(-c3ccccc3)c(-c3ccccc3)[nH]2)cc1O | 79.5% | 59.4 | –
9 | c1ccc(-c2nc(-c3ccccc3)c(-c3ccccc3)[nH]2)cc1 | inactive | 106 | –
10 | CCc1nn(CCCN2CCN(c3cccc(Cl)c3)CC2)c(=O)n1CCOc1ccccc1 [NEFAZODONE] | – | – | IC50 (Acetylcholinesterase [2]): 1.04 µM
11 | NC(=O)CN1CCCC1=O | – | – | Activity (Mus musculus [16]): Active; Activity (Mus musculus [17]): Active
12 | O=C1O[C@H]([C@@H](O)CO)C(O)=C1O [ASCORBIC ACID] | – | 38.8 | –
13 | c1ccc(-c2nc[nH]c2-c2ccccc2)cc1 | 13% | 93.2 | –
14 | Oc1ccccc1-c1nc(-c2ccccc2)c(-c2ccccc2)[nH]1 | 13.7% | 101 | –
